14 compounds from ChEMBL document CHEMBL1127454, “Differential inhibition of aminopeptidase A and aminopeptidase N by new beta-amino thiols” (J Med Chem, 1994) can be followed below.

One experiment has as its target T1, Aminopeptidase N (Sus scrofa, UniProt P15145).
T1 sequence (P15145 whole entry): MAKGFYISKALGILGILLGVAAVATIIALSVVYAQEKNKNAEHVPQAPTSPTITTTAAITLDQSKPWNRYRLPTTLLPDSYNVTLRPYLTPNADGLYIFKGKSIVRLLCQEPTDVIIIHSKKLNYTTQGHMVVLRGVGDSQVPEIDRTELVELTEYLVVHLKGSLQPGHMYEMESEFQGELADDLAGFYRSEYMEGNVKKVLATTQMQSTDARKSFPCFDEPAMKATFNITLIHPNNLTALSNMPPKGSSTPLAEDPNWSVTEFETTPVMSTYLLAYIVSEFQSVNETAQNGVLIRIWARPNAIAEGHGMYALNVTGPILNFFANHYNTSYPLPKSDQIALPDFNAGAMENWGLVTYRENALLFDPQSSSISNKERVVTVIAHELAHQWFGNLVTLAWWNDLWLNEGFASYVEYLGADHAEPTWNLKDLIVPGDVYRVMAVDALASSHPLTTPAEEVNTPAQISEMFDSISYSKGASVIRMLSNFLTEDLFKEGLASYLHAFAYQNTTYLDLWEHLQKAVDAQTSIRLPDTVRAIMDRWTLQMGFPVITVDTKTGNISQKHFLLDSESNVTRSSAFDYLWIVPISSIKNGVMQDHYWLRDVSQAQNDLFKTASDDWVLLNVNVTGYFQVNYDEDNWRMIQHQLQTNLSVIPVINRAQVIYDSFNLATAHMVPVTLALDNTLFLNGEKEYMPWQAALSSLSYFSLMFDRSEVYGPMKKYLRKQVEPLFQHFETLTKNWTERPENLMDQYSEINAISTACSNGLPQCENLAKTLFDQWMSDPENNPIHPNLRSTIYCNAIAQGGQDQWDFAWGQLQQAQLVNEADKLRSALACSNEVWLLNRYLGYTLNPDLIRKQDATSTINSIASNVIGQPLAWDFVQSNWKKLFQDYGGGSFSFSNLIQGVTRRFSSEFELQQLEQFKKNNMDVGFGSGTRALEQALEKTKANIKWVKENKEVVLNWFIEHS
Briefly: Inhibitory potency was measured on aminopeptidase N (APN). An outline of the steps: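 APN preincubated 15 min at 25 °C with varied inhibitor levels in 50 mM Tris-HCl pH 7.4. […] Reaction run 15 min, stopped with HCl. Released [3H]Tyr separated on polystyrene beads and counted by liquid scintillation. Thiols dissolved with DTT (100 equiv). Ki derived from IC50 via Cheng-Prusoff, competitive inhibition assumed. Three experiments, triplicate.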
Compound `NC(CS)CCCCC(=O)O` (centres undefined) came in with a Ki of 0.28 µM.
Same read-out and setting: the figure for `N[C@H](CS)CCS(=O)(=O)O` is 25 µM; for `N[C@H](CS)CCCC(=O)O` it is 0.33 µM; for `N[C@H](CS)CCCS` it is 0.032 µM.
In turn, `N[C@@H](CS)CCCC(=O)O` registered a Ki of 15.5 µM.
Still for that read-out and setting: the figure for `NC(CS)CCC(C(=O)O)C(=O)O` (centres undefined) is 0.6 µM; for `NC(CS)CCCP(=O)(O)O` (centres undefined) it is 3.7 µM.
In turn, `NC(CS)CC(C(=O)O)C(=O)O` (centres undefined) showed a Ki of 4.5 µM.
On to `CC(C[C@H](N)CS)C(=O)O` (some centres undefined), for which the Ki came out at 4 µM.
For `CC(CC(N)CS)C(=O)O` (centres undefined), the Ki was 2.8 µM.
Take `N[C@H](CS)CCCC(=O)NO`: the affinity, expressed as Ki, was 0.037 µM.
Still for that read-out and setting: the figure for `N[C@H](CS)CCCS(=O)(=O)O` is 1.9 µM; for `NC(CS)CCP(=O)(O)O` (centres undefined) it is 12 µM.

The target in the next experiment is Glutamyl aminopeptidase (Oryctolagus cuniculus). Briefly: Inhibition of aminopeptidase A (APA).
For the compound `N[C@H](CS)CCC(=O)O`, the Ki came to 0.14 µM.

Broadly, the Ki is a dissociation constant, usually derived from enzyme kinetics or from competition with a known ligand.
